# pIC50: −log10 of the molar value. Activity calls are given as the source filed them. The rule behind the calls is not given here.
# Species on record: Rattus norvegicus
# Assay: Induction of rat liver mitochondria respiration assessed as consumption of oxygen at 1 to 10 uM by polarography
# Format: functional
# Procedure, shortened: (§1)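 Liver mitochondria isolated from a rat anesthetized with isoflurane and decapitated. Oxygen consumption measured polarographically. Compounds tested at 1, 5 and 10 μM, added in 4 μL DMSO. A DMSO-only (4 μL) solvent control was run alongside.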
row,SMILES,Activity
1,CC(=O)c1c(C)[n+]([O-])c2ccccc2[n+]1[O-] [MEQUINDOX],inactive

# Species on record: Rattus norvegicus
# Assay: Induction of rat liver mitochondria respiration assessed as consumption of oxygen by polarography
# Format: functional
# Procedure, shortened: as §1
row,SMILES,Activity
1,Cc1c(C(=O)/C=C/c2ccc(Cl)c(Cl)c2)[n+]([O-])c2ccccc2[n+]1[O-],Dose-dependent effect

# Tested on: Mycobacterium tuberculosis
# Assay: Antitubercular activity against Mycobacterium tuberculosis H37Rv ATCC 27294 by microplate alamar blue assay
# Format: functional, organism-based
# Procedure, shortened: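 Broth microdilution in BACTEC 12B medium, with Alamar Blue read-out.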
SMILES,pIC50,IC90 [µM]
Cc1ccc(/C=C/C(=O)c2c(C)[n+]([O-])c3ccccc3[n+]2[O-])cc1,5.25,9.44
CC(=O)c1c(C)[n+]([O-])c2ccccc2[n+]1[O-] [MEQUINDOX],5.17,7.89
Cc1c(C(=O)/C=C/c2ccc(F)cc2)[n+]([O-])c2ccccc2[n+]1[O-],5.23,10.7
Cc1c(C(=O)/C=C/c2ccc(Cl)cc2)[n+]([O-])c2ccccc2[n+]1[O-],5.58,4.12
COc1ccc(/C=C/C(=O)c2c(C)[n+]([O-])c3ccccc3[n+]2[O-])cc1,4.64,40.2
Cc1c(C(=O)/C=C/c2ccc3c(c2)OCO3)[n+]([O-])c2ccccc2[n+]1[O-],4.71,35.8
Cc1c(C(=O)/C=C/c2ccc(Br)cc2)[n+]([O-])c2ccccc2[n+]1[O-],5.43,> 250
Cc1c(C(=O)/C=C/c2ccc(Cl)c(Cl)c2)[n+]([O-])c2ccccc2[n+]1[O-],5.99,1.53
Cc1c(C(=O)/C=C/c2ccccc2)[n+]([O-])c2ccccc2[n+]1[O-],5.41,6.12
COc1ccc(/C=C/C(=O)c2c(C)[n+]([O-])c3ccccc3[n+]2[O-])cc1OC,5.04,17.2
COc1cc(/C=C/C(=O)c2c(C)[n+]([O-])c3ccccc3[n+]2[O-])cc(OC)c1OC,5.16,11.9
Cc1c(C(=O)/C=C/c2cccc([N+](=O)[O-])c2)[n+]([O-])c2ccccc2[n+]1[O-],5.66,2.39
Cc1c(C(=O)/C=C/c2ccc([N+](=O)[O-])cc2)[n+]([O-])c2ccccc2[n+]1[O-],< 3.60,> 250

# — ChEMBL document CHEMBL1250500, “E-2-[3-(3,4-dichlorophenyl)-1-oxo-2-propenyl]-3-methylquinoxaline-1,4-dioxide: a lead antitubercular agent which alters mitochondrial respiration in rat liver” (Eur J Med Chem, 2010)
